Experimental data: ChEMBL document CHEMBL2010700, “The discovery of aminopyrazines as novel, potent Na(v)1.7 antagonists: hit-to-lead identification and SAR” (Bioorg Med Chem Lett, 2012); call rule not given here
In brackets after ≈: the same amount, converted by molar mass.

Key:
[1] = AUC (infinity) in Sprague-Dawley rat at 2 mg/kg, po; type: ADME, organism-based; set-up: dose 2 mg/kg, route oral, time infinity; settings: plasma
Method in brief: (§1)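 Male Sprague-Dawley rats given 2.0 mpk orally in 10 mL/kg of 30% hydroxypropyl-β-cyclodextrin adjusted to pH 2.2 with methanesulfonic acid.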

[2] = Solubility of the compound in 0.01 N HCl; type: physicochemical
[3] = Solubility of the compound in phosphate buffered saline at pH 7.4; type: physicochemical
[4] = Solubility of the compound in simulated intestinal fluid; type: physicochemical
[5] = Cmax in Sprague-Dawley rat at 2 mg/kg, po; type: ADME, organism-based; set-up: dose 2 mg/kg, route oral; settings: in vivo; method in brief: as §1
[6] = Oral bioavailability in Sprague-Dawley rat at 2 mg/kg; type: ADME, organism-based; settings: in vivo; method in brief: as §1
[7] = Volume of distribution at steady state in Sprague-Dawley rat at 0.5 mg/kg, iv; type: ADME, organism-based; set-up: dose 0.5 mg/kg, route intravenous; settings: in vivo, read-out: Vdss
Plasma = experiment: Drug metabolism in rat plasma assessed as formation of mono-oxidized product at 10 uM after 3 hrs; type: ADME, cell-free

AUC(0-inf) [1]	solubility [2]	solubility [3]	solubility [4]	Cmax [5]	bioavailability [6]	Vd [7]	Drug metabolism (Plasma)	SMILES
760 nM·h	7 µg/mL (≈ 19.3 µM)	1 µg/mL (≈ 2.76 µM)	109 µg/mL (≈ 301 µM)	0.22 µM	13%	2.1 L/kg	–	Nc1cncc(Nc2ccc(Oc3ccc(OC(F)(F)F)cc3)cc2)n1
–	6 µg/mL (≈ 19.1 µM)	1 µg/mL (≈ 3.19 µM)	7 µg/mL (≈ 22.3 µM)	–	–	–	Active	Nc1ncnc(Nc2ccc(Oc3ccc(Cl)cc3)cc2)n1
